Screening data as filed in PubChem BioAssay.
The list is not random: actives were taken first. Their share in the collection is about 2.4%.
TMEM16A inh – inhibitors of mouse TMEM16A calcium-activated chloride channel | HEK293 TMEM16A/YFP iodide influx fluorescence, ionomycin | 1.2% of 310,000 active | AID 588511 | normalized B-score (activity score, 25-100; higher = stronger inhibition) at 10 µM | Q8BHY3;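 active means ratio plate-corrected score three or more library SD toward inhibition, starting fluorescence score within five deviations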;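 further: score derived from kinetic fluorescence span divided by baseline fluorescence per well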
Apaf-1 inh – blocks human Apaf-1 apoptosome activity. reconstituted apoptosome caspase-3 activity, DEVD-Rh110 fluorescence. O14727. inhibition, % at 20 µM. 0.71% of 330,000 active; active means inhibition of at least 40% at 20 µM
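Material: cell-free apoptosome with Apaf-1, procaspase-3 and caspase-9; Buffer or medium: Hepes pH 7.5 with detergent and BSA; Reagent: cytochrome c trigger plus (Z-DEVD)2-Rh110 caspase-3 substrate; Times: compound with Apaf-1, dATP, procaspase-3 30 min, then 50 min reaction, room temperature; Technique: Rh110 fluorescence intensity.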
TMEM16A act – mouse TMEM16A channel activation, primary screen; HEK293 TMEM16A/YFP-H148Q/I152L, iodide quench fluorescence; active compounds read low; B-score at 10 µM; 0.3% of 340,000 active; AID 623877;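 active means fluorescence-ratio B-score plate-corrected deviation score at least 3 library SD below zero, with starting fluorescence score within 5 deviations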;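 further: channel opened by trigger with iodide after compound preincubation; score built on the fluorescence ratio of max minus min over baseline; more negative score means more quench and so TMEM16A activation or potentiation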
UBC13 polyUb – blocks human UBC13 polyubiquitin chain formation; P61088; TR-FRET; inhibition, % at 20 µM; 0.47% of 330,000 active; in the data active means inhibition above about 45%, passing the limit was not always enough; inconclusive means no clear call, values can overlap the other calls
FID counter – displaces DNA intercalator in HCV helicase counter-screen; inhibition, % at 7.9 µM; AID 1845; DNA fluorescent intercalator displacement, fluorescence; 0.17% of 290,000 active; in the data active means inhibition above about 37%;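 further: higher means more ethidium bromide displaced from hairpin DNA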
Numbers stand for hits; n = inactive; u = inconclusive; x = no result shown.

SMILES	TMEM16A inh	Apaf-1 inh	TMEM16A act	UBC13 polyUb	FID counter
CN(CC(=O)NCCc1ccccc1)S(=O)(=O)c1cccs1	n	n	-5.4	n	n
O=C1CCN(Cc2ccc(O)cc2)CCN1CCO	n	n	n	n	n
C=CCOC(=O)C1=C(C)NC(C)=C(C(=O)OCC=C)C1c1cn(-c2ccccc2)nc1-c1ccco1	n	n	n	n	n
Cc1c(C(=O)Nc2ccccc2F)sc2ncn(CC(=O)N3CCOCC3)c(=O)c12	n	n	n	n	n
C=CC[C@@H](Cc1ccc(F)cc1)C(=O)OC[C@@H]1CCCN1C(=O)[C@@H](CC=C)CC(=O)N(CCO)Cc1ccccc1	x	n	n	n	x
CCn1c(SCc2nc3scc(-c4ccccc4)c3c(=O)[nH]2)nnc1-c1cccs1	100	n	n	n	n
CC1=NN(c2ccccc2)C(=O)/C1=C/c1ccc(-c2ccc(C)c(C(=O)O)c2)o1	n	68	n	n	x
CC(C)Oc1ccc(CNC(=O)CC(c2ccccc2)c2cc(Cl)ccc2O)cc1 (configuration not stated)	100	n	n	n	n
Cc1ccc(C(=O)NCCC(=O)N2CCOCC2)cc1	n	n	n	n	n
CCOC(=O)C1CCN(C2=C(NS(=O)(=O)c3ccc(Cl)cc3)C(=O)c3ccccc3C2=O)CC1	n	n	n	n	n
O=c1cc(C(F)(F)F)[nH]c2c(C(F)(F)F)cccc12	100	n	n	n	n
O=C(c1ccc(Cl)c(S(=O)(=O)N2CCCCC2)c1)N1CCCC(C(F)(F)F)C1 (configuration not stated)	x	n	n	n	x
COc1ccc(-n2nc3c(N4CCC(C(=O)NCc5ccccc5C)CC4)nnc(C)c3c2C)cc1	n	59	n	n	n
CC(=O)c1ccccc1OCCOc1ccccc1C(C)=O	n	n	n	n	n
CCOc1ccc(CCNC(=O)CCc2nnc3ccc(N4CCCCC4)nn23)cc1OCC	n	n	n	n	n
O=c1oc2ccccc2c(O)c1C=Nc1cccnc1	n	n	n	n	n
Cc1ccc(S(=O)(=O)N2[C@@H](c3ccccc3)C(C(=O)O)=CC[C@H]2c2ccc(C(C)C)cc2)cc1	100	n	n	n	x
CCc1ccc(-c2cc(C)no2)cc1S(=O)(=O)NCCc1ccc(OC)c(OC)c1	100	n	n	n	n
OC1=C(O)c2nc3cc(F)ccc3nc21	n	n	n	n	38.1
Cc1ccc2sc(N(CCCN(C)C)C(=O)c3ccc(Br)s3)nc2c1C	n	n	n	n	46
CN(C)CCNC(=O)/C(=C/c1ccc(-c2ccc(Cl)cc2Cl)o1)NC(=O)c1ccccc1	n	n	n	n	n
Cc1cccc2nc(COc3ccc(-c4ccccc4)cc3)cn12	100	n	x	n	n
N#C/C(=N/O)c1nc(-c2ccc(F)cc2)cs1	100	n	n	n	n
O=C(CN1c2cccc3cccc(c23)S1(=O)=O)Nc1ccc(F)c(F)c1F	x	n	-5.1	n	x
CCN1CCN(C(=O)CN(c2ccc(F)cc2)S(=O)(=O)c2ccc(OC)c(OC)c2)CC1	n	n	n	n	n
SMILES	TMEM16A inh	Apaf-1 inh	TMEM16A act	UBC13 polyUb	FID counter
O=c1c2ccccc2ncn1CCCOc1ccccc1[N+](=O)[O-]	25	n	n	n	n
Cc1cc(N2CCN(C)CC2)nc2ccc(NC(=S)N3CCN(c4ccccn4)CC3)cc12	n	n	n	n	n
O=C(CSCc1ccc(Br)cc1)N1CCCC1	n	n	n	n	n
CC1C=Cc2ccccc2N1C(=O)c1ccccc1 (configuration not stated)	n	n	n	n	n
O=C1CCN(Cc2cccnc2)CCN1[C@H](CO)c1ccccc1	n	n	n	n	n
Cc1ccc(SCC(=O)N2c3ccccc3Sc3ccccc32)cc1	100	n	n	n	n
O=c1cc(N2CCCCC2)c(-c2ccccc2)nn1Cc1c(Cl)cccc1Cl	25	n	-26	n	n
O=c1c2ccccc2nnn1Cc1ccc(F)cc1	100	n	n	n	n
COc1ccc(CNC(=O)C2CC(c3ccc(F)cc3)=NO2)cc1 (configuration not stated)	n	n	n	n	n
CNC[C@H]1Oc2ccc(NC(=O)Nc3ccc(OC)cc3)cc2C(=O)N([C@@H](C)CO)C[C@H]1C	x	45	x	48	x
COCCNC(=O)c1c(N)n(-c2cccc(C)c2)c2nc3ccccc3nc12	n	n	n	n	n
CC(C)(C)C(=O)NC1CC2CCCC(C1)N2C(=O)Nc1cccc(Cl)c1 (configuration not stated)	n	n	n	n	n
CCc1cc2c(COC(=O)c3cccc(S(C)(=O)=O)c3)cc(=O)oc2cc1O	n	n	n	n	n
O=C(Nc1ccc(Cl)c(Cl)c1)c1ccc(Cl)c(Cl)c1	n	n	n	n	n
